Assay results taken from ChEMBL document CHEMBL3875165, “Novel broad-spectrum and long-acting parenteral cephalosporins having an acyl cyanamide moiety at the C-3 terminal: Synthesis and structure-activity relationships” (Eur J Med Chem, 2016).
In brackets after ≈: the same amount, converted by molar mass.

Experiments:
Staphylococcus aureus [1] = assay: Antibacterial activity against Staphylococcus aureus SMITH after 20 hrs by agar dilution method; type: functional
Outline: (§1)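 Agar dilution MIC on Sensitivity Disk Agar-N with 2-fold serial drug dilutions. Overnight Mueller Hinton broth cultures were diluted to about 10^6 CFU/mL, and 1 µL spots were applied. Plates were incubated 20 h at 37 °C before scoring.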

[2] = Protein binding in cynomolgus monkey plasma after 30 mins by ultra-filtration method; type: ADME, cell-free, Macaca fascicularis; conditions: read-out: PPB (converted)
Outline: (§2)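 Mouse or monkey plasma was adjusted to pH 7 with CO2 and spiked with compound to a final 10 µg/ml. It was incubated 30 min at 37 °C, then ultrafiltered by centrifugation at 3200 rpm for 30 min at 25 °C. Free drug in the filtrate was measured by bioassay to give the bound fraction.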

Moraxella catarrhalis = assay: Antibacterial activity against Moraxella catarrhalis SR24290 after 20 hrs by agar dilution method; type: functional; conditions: SR24290, 20 h; outline: as §1
Haemophilus influenzae [3] = assay: Antibacterial activity against beta-lactamase non-producing penicillin-resistant Haemophilus influenzae SR11435 after 20 hrs by agar dilution method; type: functional; conditions: SR11435, 20 h
Outline: (§3)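 Agar dilution on Sensitivity Disk Agar-N. Overnight Mueller Hinton broth cultures were diluted to about 10^6 CFU/mL, and 1 µL spots were placed on agar plates holding 2-fold serial dilutions of antibiotic. Plates were incubated 20 h at 37 °C and then MICs were scored.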

Haemophilus influenzae [4] = assay: Antibacterial activity against beta-lactamase non-producing penicillin-resistant Haemophilus influenzae SR24106 after 20 hrs by agar dilution method; type: functional; conditions: SR24106, 20 h; outline: as §3
[5] = AUC (0 to infinity) in monkey at 20 mg/kg, iv administered as bolus dose by HPLC method; type: ADME, organism-based, Macaca mulatta; design: dose 20 mg/kg, time infinity, route intravenous; conditions: rhesus monkey, in vivo
Outline: (§4)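 Three monkeys per group received a single iv bolus of 20 mg/kg (1 mL/kg). Plasma levels were measured by HPLC. AUC0-∞, CLtot and T1/2 came from a 2-compartment fit.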

[6] = Protein binding in ICR mouse plasma after 30 mins by ultra-filtration method; type: ADME, cell-free; conditions: read-out: PPB (converted); outline: as §2
Streptococcus pneumoniae [7] = assay: Antibacterial activity against penicillin-resistant Streptococcus pneumoniae SR16675 after 20 hrs by agar dilution method; type: functional; conditions: SR16675, 20 h; outline: as §3
[8] = Half life in mouse at 20 mg/kg, iv administered as bolus dose by band-culture bioassay; conditions: in vivo
Streptococcus pneumoniae [9] = assay: Antibacterial activity against penicillin-resistant Streptococcus pneumoniae SR16750 after 20 hrs by agar dilution method; type: functional; conditions: SR16750, 20 h; outline: as §3
[10] = AUC (0 to infinity) in mouse at 20 mg/kg, iv administered as bolus dose by band-culture bioassay; conditions: in vivo
Escherichia coli [11] = assay: Antibacterial activity against Escherichia coli NIHJ JC-2 after 20 hrs by agar dilution method; type: functional; conditions: NIHJ JC-2, 20 h; outline: as §1
[12] = Half life in monkey at 20 mg/kg, iv administered as bolus dose by HPLC method; type: ADME, organism-based, Macaca mulatta; conditions: rhesus monkey, in vivo; outline: as §4
[13] = Total clearance in monkey at 20 mg/kg, iv administered as bolus dose by HPLC method; type: ADME, organism-based, Macaca mulatta; conditions: rhesus monkey, in vivo; outline: as §4
[14] = Total clearance in mouse at 20 mg/kg, iv administered as bolus dose by band-culture bioassay; conditions: in vivo
Pseudomonas aeruginosa [15] = assay: Antibacterial activity against Pseudomonas aeruginosa SA24; type: functional; outline: as §1
Pseudomonas aeruginosa [16] = assay: Antibacterial activity against Pseudomonas aeruginosa PAO1; type: functional; outline: as §1
Staphylococcus aureus [17] = assay: Antibacterial activity against methicillin-resistant Staphylococcus aureus SR2030; type: functional; outline: as §3
Escherichia coli [18] = assay: Antibacterial activity against Escherichia coli NIHJ JC-2; type: functional; outline: as §1
Staphylococcus aureus [19] = assay: Antibacterial activity against Staphylococcus aureus SMITH; type: functional; outline: as §1
Staphylococcus aureus [20] = assay: Antibacterial activity against methicillin-resistant Staphylococcus aureus SR3626; type: functional; outline: as §3

Row | Compound | MIC (Staphylococcus aureus [1]) [µg/mL] | fraction unbound at 0.5 h [2] | MIC (Moraxella catarrhalis) [µg/mL] | MIC (Haemophilus influenzae [3]) [µg/mL] | MIC (Haemophilus influenzae [4]) [µg/mL] | AUC [5] [ng·h/mL] | fraction unbound at 0.5 h [6] | MIC (Streptococcus pneumoniae [7]) [µg/mL] | half-life [8] [h] | MIC (Streptococcus pneumoniae [9]) [µg/mL] | AUC(0-inf) [10] [ng·h/mL] | MIC (Escherichia coli [11]) [µg/mL] | half-life [12] [h] | clearance [13] [mL/min/kg] | clearance [14] [mL/min/kg] | other results
1 | CCO/N=C(\C(=O)N[C@@H]1C(=O)N2C(C(=O)[O-])=C(/C=C/C[n+]3ccc(-c4cc(/C([O-])=N/C#N)on4)cc3)CS[C@H]12)c1csc(N)n1.[Na+] | 0.5 | 0.06 | 0.5 | 0.063 | 0.125 | 59800 | 0.78 | 0.25 | 0.85 | 0.25 | 14800 | 0.125 | 5.14 | 0.29 | 22.6 | –
2 | CCO/N=C(\C(=O)N[C@@H]1C(=O)N2C(C(=O)[O-])=C(/C=C/C[n+]3cccc(/C([O-])=N/C#N)c3)CS[C@H]12)c1csc(N)n1.[Na+] | 0.5 | 0.67 | 2 | 0.063 | 0.125 | 9500 | 0.94 | 0.25 | 0.55 | 0.5 | 14100 | 0.125 | 1.33 | 1.79 | 23.7 | –
3 | CCO/N=C(\C(=O)N[C@@H]1C(=O)N2C(C(=O)[O-])=C(C[n+]3ccc(-c4c[nH]c(C(=O)O)c4)cc3)CS[C@H]12)c1nsc(N)n1 | – | – | – | – | – | – | – | – | – | – | – | – | – | – | – | MIC (Pseudomonas aeruginosa [15]): 0.8 µg/mL (≈ 1.34 µM); MIC (Pseudomonas aeruginosa [16]): 0.8 µg/mL (≈ 1.34 µM); MIC (Staphylococcus aureus [17]): 12.5 µg/mL (≈ 20.9 µM); MIC (Escherichia coli [18]): 0.05 µg/mL (≈ 0.0835 µM); MIC (Staphylococcus aureus [19]): 3.1 µg/mL (≈ 5.18 µM); MIC (Staphylococcus aureus [20]): 25 µg/mL (≈ 41.8 µM)
4 | CCO/N=C(\C(=O)N[C@@H]1C(=O)N2C(C(=O)[O-])=C(C[n+]3ccc(-c4c[nH]c(C(=O)NC#N)c4)cc3)CS[C@H]12)c1nsc(N)n1 | – | – | – | – | – | 22000 | – | – | 0.4 | – | 27300 | – | 2 | – | – | MIC (Pseudomonas aeruginosa [15]): 0.4 µg/mL (≈ 0.642 µM); MIC (Pseudomonas aeruginosa [16]): 0.8 µg/mL (≈ 1.28 µM); MIC (Staphylococcus aureus [17]): 12.5 µg/mL (≈ 20.1 µM); MIC (Escherichia coli [18]): 0.1 µg/mL (≈ 0.161 µM); MIC (Staphylococcus aureus [19]): 1.6 µg/mL (≈ 2.57 µM); MIC (Staphylococcus aureus [20]): 12.5 µg/mL (≈ 20.1 µM)
5 | CCO/N=C(\C(=O)N[C@@H]1C(=O)N2C(C(=O)[O-])=C(/C=C/C[n+]3ccc(-c4csc(/C([O-])=N/C#N)c4)cc3)CS[C@H]12)c1csc(N)n1.[Na+] | 0.25 | 0.36 | 2 | 0.063 | 0.125 | 25900 | 0.63 | 0.125 | 0.75 | 0.25 | 30400 | 0.125 | 4.67 | 0.66 | 11 | –
6 | CCO/N=C(\C(=O)N[C@@H]1C(=O)N2C(C(=O)[O-])=C(/C=C/C[n+]3cccc4cc(/C([O-])=N/C#N)[nH]c43)CS[C@H]12)c1csc(N)n1.[Na+] | 0.5 | 0.06 | 0.5 | 0.063 | 0.25 | 29200 | 0.67 | 0.25 | 0.64 | 0.5 | 22200 | 0.125 | 4.35 | 0.57 | 15 | –
7 | CCO/N=C(\C(=O)N[C@@H]1C(=O)N2C(C(=O)[O-])=C(/C=C/C[n+]3ccc(/C([O-])=N/C#N)cc3)CS[C@H]12)c1csc(N)n1.[Na+] | 0.5 | 0.59 | 1 | 0.063 | 0.125 | 9700 | 0.92 | 0.25 | 0.72 | 0.5 | 14600 | 0.25 | 1.22 | 1.84 | 22.9 | –
8 | CCO/N=C(\C(=O)N[C@@H]1C(=O)N2C(C(=O)[O-])=C(/C=C/C[n+]3ccc4[nH]c(/C([O-])=N/C#N)cc4c3)CS[C@H]12)c1csc(N)n1.[Na+] | 0.5 | 0.33 | 4 | 0.063 | 0.125 | 20900 | 0.73 | 0.25 | 0.63 | 0.5 | 30400 | 0.25 | 3.35 | 0.8 | 10.9 | –
9 | CCO/N=C(\C(=O)N[C@@H]1C(=O)N2C(C(=O)[O-])=C(/C=C/C[n+]3ccc4sc(/C([O-])=N/C#N)nc4c3)CS[C@H]12)c1csc(N)n1.[Na+] | 0.5 | 0.16 | 0.5 | 0.063 | 0.063 | 24500 | 0.59 | 0.125 | 0.7 | 0.25 | 23700 | 0.25 | 2.86 | 0.68 | 14 | –
10 | CCO/N=C(\C(=O)N[C@@H]1C(=O)N2C(C(=O)[O-])=C(C[n+]3ccc(-c4cc[nH]c4)cc3)CS[C@H]12)c1nsc(N)n1 | – | – | – | – | – | – | – | – | – | – | – | – | – | – | – | MIC (Pseudomonas aeruginosa [15]): 0.8 µg/mL (≈ 1.44 µM); MIC (Pseudomonas aeruginosa [16]): 0.8 µg/mL (≈ 1.44 µM); MIC (Staphylococcus aureus [17]): 1.6 µg/mL (≈ 2.88 µM); MIC (Escherichia coli [18]): 0.02 µg/mL (≈ 0.0361 µM); MIC (Staphylococcus aureus [19]): 0.4 µg/mL (≈ 0.721 µM); MIC (Staphylococcus aureus [20]): 6.3 µg/mL (≈ 11.4 µM)
11 | CCO/N=C(\C(=O)N[C@@H]1C(=O)N2C(C(=O)[O-])=C(/C=C/C[n+]3cccc4[nH]c(/C([O-])=N/C#N)cc43)CS[C@H]12)c1csc(N)n1.[Na+] | 0.5 | 0.4 | 1 | 0.031 | 0.125 | 9800 | 0.64 | 0.25 | 0.73 | 0.5 | 23600 | 0.125 | 2.03 | 1.74 | 14.1 | –
12 | CCO/N=C(\C(=O)N[C@@H]1C(=O)N2C(C(=O)[O-])=C(/C=C/C[n+]3cccc4cc(/C([O-])=N/C#N)ccc43)CS[C@H]12)c1csc(N)n1.[Na+] | 0.25 | 0.63 | 0.5 | 0.031 | 0.125 | 8200 | 0.9 | 0.25 | 0.95 | 0.5 | 12900 | 0.125 | 1.74 | 2.08 | 25.7 | –
13 | CCO/N=C(\C(=O)N[C@@H]1C(=O)N2C(C(=O)[O-])=C(/C=C/C[n+]3ccc4c(/C([O-])=N\C#N)cccc4c3)CS[C@H]12)c1csc(N)n1.[Na+] | 0.5 | 0.42 | 2 | 0.063 | 0.125 | 10600 | 0.97 | 0.25 | 0.73 | 0.5 | 14200 | 0.125 | 1.52 | 1.59 | 23.5 | –
14 | CO/N=C(\C(=O)N[C@@H]1C(=O)N2C(C(=O)[O-])=C(C[n+]3ccn4ncccc43)CS[C@H]12)c1nsc(N)n1 [CEFOZOPRAN] | – | – | – | – | – | 15000 | – | – | 0.4 | – | 30300 | – | 1.2 | – | – | MIC (Pseudomonas aeruginosa [15]): 0.4 µg/mL (≈ 0.776 µM); MIC (Pseudomonas aeruginosa [16]): 0.8 µg/mL (≈ 1.55 µM); MIC (Staphylococcus aureus [17]): 12.5 µg/mL (≈ 24.2 µM); MIC (Escherichia coli [18]): 0.05 µg/mL (≈ 0.097 µM); MIC (Staphylococcus aureus [19]): 0.8 µg/mL (≈ 1.55 µM); MIC (Staphylococcus aureus [20]): 50 µg/mL (≈ 97 µM)
